Measured values: the RNAGym collection of RNA variant scans (doi:10.1126/science.aae0568)
Fewer inactive variants are shown than the library holds.

B1: tRNA (parent)
chain: GUUCCGUUGGCGUAAUGGUAACGCGUCUCCCUCCUAAGGAGAAGACUGCGGGUUCGAGUCCCGUACGGAACG

Variants of: B1
Experiment: yeast fitness relative to wild type (ratio to wild type); higher = fitter; tRNA-Arg(CCU), competitive growth, 37 C, YPD
Summary of the method: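 Changes in genotype frequencies gave Darwinian fitness relative to wild type. Frequencies were read by 100-nucleotide paired-end sequencing of gene amplicons before and after pooled Saccharomyces cerevisiae strains, carrying tRNA-Arg(CCU) gene variants at the native locus, were competed in YPD at 37°C for 24 hours in six replicates. A genotype was kept only with ≥ 100 starting reads, and estimates < 0.5 were set to 0.5.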

Row | Variant | yeast fitness
1 | G12A C24U C29A | ≤ 0.5
2 | G12A A20U | 0.831
3 | G12A A37C C61U | ≤ 0.5
4 | G12A A20G U26C C31G C33U A42U | ≤ 0.5
5 | G12A C22G A57C | 0.549
6 | G12A C24U C34U G58C C62G G67A | 0.542
7 | G12A A36C G41C | ≤ 0.5
8 | G12A A21C U35G G51A | ≤ 0.5
9 | G12A A21U C55G C60A C61G C66G | ≤ 0.5
10 | G12A A21G C24G U28G C46U | 0.582
11 | G12A C24G C33A A40C | ≤ 0.5
12 | G12A C27G U32G | ≤ 0.5
13 | G12A A20C A69U | 0.811
14 | G12A C24U C31G | 0.532
15 | G12A A42G A45G U54A C62A | ≤ 0.5
16 | G12A A36U A37C A43G A57U | ≤ 0.5
17 | G12A C22U C24U | ≤ 0.5
18 | G12A C27U C30G A42G C55U A57C | ≤ 0.5
19 | G12A C22G C31G | 0.662
20 | G12A A42G A69U | 0.688
21 | G12A A20G C22U | ≤ 0.5
22 | G12A C24U C34U | 0.519
23 | G12A C24U C34G | 0.696
24 | G12A C27A G56C | 0.533

Row | Variant | yeast fitness
25 | G12A C24U G67C | 0.603
26 | G12A A21G C31A A65U A70U | ≤ 0.5
27 | G12A C22U | 0.873
28 | G12A C22A | 1.03
29 | G12A C27U C30A C55U A57C | ≤ 0.5
30 | G12A C27G A69C | ≤ 0.5
31 | G12A A37G G39C A57C | ≤ 0.5
32 | G12A A42C C49A C61U | ≤ 0.5
33 | G12A C24U U64G | ≤ 0.5
34 | G12A C29U U64A | ≤ 0.5
35 | G12A C24G G38A A40C A43C C46U G68C A69U | ≤ 0.5
36 | G12A C27G C55A G58A | ≤ 0.5
37 | G12A A20U A21U C34G G63C | ≤ 0.5
38 | G12A A42G U54A A65C | ≤ 0.5
39 | G12A C24U | 0.697
40 | G12A C24A | 0.751
41 | G12A C24G | 0.758
42 | G12A C24G U26G G39C C49G | 0.511
43 | G12A C29A U35A | ≤ 0.5
44 | G12A A45C | 0.834
45 | G12A A37U A57C | 0.608
46 | G12A A36G C55U A69U | ≤ 0.5
47 | G12A A42C G52A | 0.585
48 | G12A A36C A40U G41C | 0.576

Row | Variant | yeast fitness
49 | G12A C29A A42U C46U C55A G56C | ≤ 0.5
50 | G12A C22A A57C U64A | ≤ 0.5
51 | G12A C27G A42C | 0.548
52 | G12A A40C C61A | ≤ 0.5
53 | G12A A36G C49G | ≤ 0.5
54 | G12A C27G G48A | ≤ 0.5
55 | G12A A37G A65C | ≤ 0.5
56 | G12A A70C | 0.936
57 | G12A A20U C49U U53G A65G | ≤ 0.5
58 | G12A C24G A36G A65U | ≤ 0.5
59 | G12A C22A C24A A36U U53A | ≤ 0.5
60 | G12A C29A C31G C60A | ≤ 0.5
61 | G12A A43U C62U | 0.807
62 | G12A C27G A40G | ≤ 0.5
63 | G12A A21G C24G U28G | 0.992
64 | G12A A43U G48A C61G A70C | ≤ 0.5
65 | G12A C24U G67A A69U | ≤ 0.5
66 | G12A C29U C55G A65U | ≤ 0.5
67 | G12A C24G U35A A40U G41A A42C | ≤ 0.5
68 | G12A C24G C29A A69U A70G | ≤ 0.5
69 | G12A A45G U47C U59A | ≤ 0.5
70 | G12A A37C A45C G52C A70U | ≤ 0.5
71 | G12A C29A A42U | 0.616
72 | G12A C27G C55A C66U | ≤ 0.5

Row | Variant | yeast fitness
73 | G12A A20U G56C G58C | ≤ 0.5
74 | G12A A40C C55A | ≤ 0.5
75 | G12A C27G A65G G68U | 0.544
76 | G12A A20U G25C U53A | 0.599
77 | G12A A36G U47G | 0.584
78 | G12A A36U G63A | ≤ 0.5
79 | G12A C24G C33G A36C A37C A42C A65U | ≤ 0.5
80 | G12A A40C A69C | 0.757
81 | G12A A21G C31A | 0.625
82 | G12A C27A C30G G68U | ≤ 0.5
83 | G12A C22G A45G C49U U53A C66G | ≤ 0.5
84 | G12A C29G C34U A36C C61A | 0.553
85 | G12A A20U C34A C55G C66A | ≤ 0.5
86 | G12A A36C G51A | 0.603
87 | G12A C29A G68A A69C | ≤ 0.5
88 | G12A C27G A70C | ≤ 0.5
89 | G12A A36U A37G | 0.543
90 | G12A C22G A69U | 0.791
91 | G12A C24G A43C C62U A65G | 0.636
92 | G12A A65C | 0.851
93 | G12A A21C C24A A69C | 0.933
94 | G12A A40C U59G A65G | ≤ 0.5
95 | G12A A40G C46A C61U | ≤ 0.5
96 | G12A A43U A45C G67C G68U | ≤ 0.5

Row | Variant | yeast fitness
97 | G12A C24A A36C A70C | ≤ 0.5
98 | G12A A21U C55U C62G | ≤ 0.5
99 | G12A A20G U26C C29U C31G C33U A42U | ≤ 0.5
100 | G12A C29U | 0.735
101 | G12A A37G A43G U53A G58C C66G | ≤ 0.5
102 | G12A C30A | 0.915
103 | G12A A57C A65C A70C | ≤ 0.5
104 | G12A A36C G41A U53C | ≤ 0.5
105 | G12A C24U G58A U59A A65U | ≤ 0.5
106 | G12A C29A G67C | ≤ 0.5
107 | G12A C27U G51C A57U | 0.534
108 | G12A C27G A43G U64G | ≤ 0.5
109 | G12A A43U | 0.889
110 | G12A A43G | 0.988
111 | G12A A43C | 0.855
112 | G12A C24G U26G A40U | ≤ 0.5
113 | G12A A20U A42C G68A | 0.519
114 | G12A C27G C46A C55U | 0.603
115 | G12A A43C C46U | 0.764
116 | G12A C24A C27A | ≤ 0.5
117 | G12A A20U C27A U32C C55U G68A | ≤ 0.5
118 | G12A A40C | 0.792
119 | G12A A40U | 1
120 | G12A A40G | 0.871

Row | Variant | yeast fitness
121 | G12A A20U C31A G52A C66U | ≤ 0.5
122 | G12A A21U C66U A69C | ≤ 0.5
123 | G12A A20G A45U C49G G52C | ≤ 0.5
124 | G12A A20C U54C C62U A70G | ≤ 0.5
125 | G12A A42C C55U | ≤ 0.5
126 | G12A C27G A36U | 0.599
127 | G12A C24G C29A U47A C62A | ≤ 0.5
128 | G12A C22G G52C G58C A65U | 0.53
129 | G12A C27U C33U U47A A70C | ≤ 0.5
130 | G12A A37G U59C | ≤ 0.5
131 | G12A C27U | 0.942
132 | G12A C27G | 0.71
133 | G12A C27A | 0.844
134 | G12A A37G A65G A69C | ≤ 0.5
135 | G12A A21U A69C | ≤ 0.5
136 | G12A C27G C34A C49A C60G C61U | 0.527
137 | G12A A20C C61G C66A | ≤ 0.5
138 | G12A A15U G63A | 0.601
139 | G12A A36G U47G A65U | 0.646
140 | G12A C24G C29A C55U C61G A65G G68A | ≤ 0.5
141 | G12A A65G A69C | 0.556
142 | G12A A42G | 0.837
143 | G12A A36G | 0.906
144 | G12A A36C | 0.628

Row | Variant | yeast fitness
145 | G12A A65C C66U G67U | 0.612
146 | G12A C22U C31G G48C | ≤ 0.5
147 | G12A C24A A36U C61U G67U | 0.69
148 | G12A C29A A45G | ≤ 0.5
149 | G12A A21G C34U | ≤ 0.5
150 | G12A C24U A36C C46U C60U A65C | 0.729
151 | G12A C24A A36U U54C C61U | ≤ 0.5
152 | G12A A42U C60G A69G | ≤ 0.5
153 | G12A A69U | 1.03
154 | G12A A69G | 0.907
155 | G12A A69C | 0.866
156 | G12A C27G U32G G67C | ≤ 0.5
157 | G12A A21C | 0.643
158 | G12A A21G | 1.04
159 | G12A A43U A45C A57G C60U G68C | ≤ 0.5
160 | G12A C22U A37U G50C C66U | 0.538
161 | G12A C22U C30G C31A G39C A57G | ≤ 0.5
162 | G12A C24U G38C C62G | ≤ 0.5
163 | G12A A36G U47G U54C A65U | ≤ 0.5
164 | G12A A20C C62G | ≤ 0.5
165 | G12A A42G A65U | ≤ 0.5
166 | G12A A42G A65C | 0.6
167 | G12A A40C U64G | ≤ 0.5
